TNAP act hi DEA – TNAP activators at high phosphate acceptor level, primary screen, biochemical, luminescence, uHTS; AID 1136, 2008; purified TNAP, CDP-star luminescence, 1 M DEA, 30 min; active compounds read high; 0 = EDTA background, 1 = DMSO-only activity; Alkaline phosphatase, tissue-nonspecific isozyme (Homo sapiens), P05186; activation factor at 20 µM; 200,000 tested, under 10 active;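 active = activation factor at least 2 at 20 µM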
Target sequence (P05186 whole entry, looked up): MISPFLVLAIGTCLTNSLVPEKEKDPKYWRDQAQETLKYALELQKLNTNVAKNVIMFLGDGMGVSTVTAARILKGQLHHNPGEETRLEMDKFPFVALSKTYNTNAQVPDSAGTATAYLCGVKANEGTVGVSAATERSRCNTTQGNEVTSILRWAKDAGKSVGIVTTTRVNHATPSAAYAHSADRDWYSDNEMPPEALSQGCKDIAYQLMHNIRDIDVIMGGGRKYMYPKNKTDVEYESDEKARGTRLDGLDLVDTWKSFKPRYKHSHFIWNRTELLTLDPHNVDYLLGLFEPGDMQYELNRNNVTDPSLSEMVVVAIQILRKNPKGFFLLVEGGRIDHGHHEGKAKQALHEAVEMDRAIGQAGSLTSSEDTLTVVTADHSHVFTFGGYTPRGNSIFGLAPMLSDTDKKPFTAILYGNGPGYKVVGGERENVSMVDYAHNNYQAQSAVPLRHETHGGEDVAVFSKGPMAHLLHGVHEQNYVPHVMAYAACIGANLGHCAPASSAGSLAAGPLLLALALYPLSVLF
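Test system – human TNAP · Doses – 20 µM single point · Incubation – 30 min, room temperature · Signal – luminescent substrate turnover signal · Read-out basis – activation factor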
RAM network inh – inhibitors of the yeast RAM network, primary screen, dse1pr::URA3 reporter, 5-FOA selection | S. cerevisiae dse1pr::URA3 reporter, 5-FOA growth OD615, 2 d; analog-sensitive cbk1-as2 kinase mutant strain | inhibition, % at 50 µM | 190,000 compounds, 1.8% hits | AID 868, 2007;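 active = inhibition above a set limit, 3 SD over mean compound inhibition, cut at about 8.4% in these data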;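 also: 0% = DMSO-only wells with no growth and 100% = 10 µM 1-NA-PP1 full growth; inhibition rescues growth on 5-FOA so higher OD means more RAM inhibition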
TNAP inh hiacc – human TNAP enzyme inhibitors, primary screen, biochemical, luminescent, high phosphate acceptor level, uHTS; Alkaline phosphatase, tissue-nonspecific isozyme (Homo sapiens), P05186; purified TNAP, CDP-star luminescence, 1 M DEA; inhibition, % at 20 µM; 200,000 compounds, 0.03% hits;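 active = over 50% inhibition of tissue-nonspecific alkaline phosphatase at 20 µM in the single-dose screen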;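 also: plate controls were DMSO wells for no effect and EDTA-quenched wells as full inhibition for full effect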
Yeast life ext – compounds extending yeast replicative lifespan, primary screen, S. cerevisiae, OD615; S. cerevisiae growth with nicotinamide; deaD strain in restrictive glucose medium; 130,000 compounds, 0.68% hits; inhibition of the nicotinamide effect, % at 10 µM; AID 775, 2007;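 active = inhibition above a set limit, placed 3 SD over the median of all compounds, cut at about 26% in these data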;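 also: 0% = nicotinamide-treated wells and 100% = cells grown without nicotinamide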
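Buffer or medium: CSMM-D glucose medium, restrictive; test system: modified budding yeast, DeaD strain; compound: single dose 10 µM compound, 0.25% DMSO; schedule: culture preincubation 4 h, compound exposure 48 h, both 30 °C; detection: optical density (absorbance) at 615 nm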
Yeast growth inh – growth inhibitors of yeast BB579 in restrictive medium, primary screen, yeast lifespan-shortening project, S. cerevisiae; 140,000 compounds, 0.51% hits; inhibition, % at 10 µM; OD615, 48 h; AID 804, 2007;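 active = inhibition above a set limit, 3 SD over the mean compound inhibition, cut at about 44% in these data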
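Assay system – yeast BB579 (DeaD) · Dosing – single compound dose of 10 µM, 0.25% DMSO final · Detection – OD615 turbidity measurement · Buffer or medium – CSMM-D restrictive synthetic medium containing dextrose (glucose) · Benchmarks – positive control amphotericin B 10 µg/mL · Incubation – 48 h exposure, 30 °C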
TNAP inh noacc – human TNAP enzyme inhibitors, primary screen, biochemical, luminescent, no phosphate acceptor, uHTS; purified TNAP, CDP-star luminescence, 30 min; inhibition, % at 20 µM; 200,000 compounds, 0.26% hits; AID 1012, 2008;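 active = tissue-nonspecific alkaline phosphatase inhibition above about 50% at 20 µM in the single-dose screen, limit read from the data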;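 also: 0% = DMSO negative control and 100% = EDTA positive control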
Active calls of the source: *; · = no result shown. Hits are enriched below; roughly 2.8% of the tested compounds scored in any of these assays.

SMILES	TNAP act hi DEA	RAM network inh	TNAP inh hiacc	Yeast life ext	Yeast growth inh	TNAP inh noacc
O=C(/C=C\c1cccs1)c1c(O)ccc2ccc(=O)oc12	1	3	0	27*	-31	-3
CCCc1cc(C(=O)NC2CCCCC2)no1	1	0	-1	0	43*	-9
CC1CC/C(=C\c2ccc3c(c2)OCO3)C(=O)/C1=C/c1ccc2c(c1)OCO2 (stereo unspecified)	0.9	10*	6	-7	-17	4
Cc1ccc(-n2ncc3c2ncn2c(C)nnc32)cc1C	1	1	0	-18	-45	84*
Cc1ccc(N(CC(=O)NCCSc2nc3ccccc3s2)S(=O)(=O)c2ccccc2)c(C)c1	1	9.2*	-4	7	-19	-8
N#Cc1cccc(N=Cc2c(O)ccc3ccccc23)c1	1	-1	4	40*	-9	3
CCc1cc2c3c(c1)C(C)CC(C)(C)N3C(=O)C2=O (stereo unspecified)	0.9	0	6	28*	-25	-10
Clc1ccccc1CN(Cc1ccccc1)C(c1cccs1)c1nnnn1C1CCCC1 (stereo unspecified)	1	6	-2	-18	-13	-7
CCSCc1nnc(SCC(=O)Nc2ccc(F)cc2)n1CC	1	3	0	·	·	-4
CN(Cc1ccccc1)C(=O)CCSc1nc(-c2ccc3c(c2)OCO3)cc(C(F)(F)F)n1	1	9.9*	-2	·	-39	-4
Oc1c(CN2CCCCC2)cc(Br)c2cccnc12	1	-1	3	-20	98*	6
CCn1c(Sc2nc(C)nc3scc(-c4cccs4)c23)n[nH]c1=O	1.1	-1	-5	-7	99*	-4
Cc1ccc(N=Cc2c(O)ccc3ccccc23)cc1F	1.1	0	-5	36*	5	21
O=C1C2CC=CCC2C(=O)N1c1n[nH]c(CCc2ccccc2)n1 (stereo unspecified)	1	3	2	-22	-5	79*
CCCC(CCC)C(=O)Nc1c[nH]c(=O)[nH]c1=O	1.1	1	-7	0	-27	20
O=C(Nc1ccccc1-c1nnc(SCc2ccc(Cl)cc2)o1)c1ccccc1	1	8.4*	1	6	-54	-6
Cc1ccccc1C(=O)Nc1nnc(-c2cccnc2)o1	1	0	3	·	·	1
O=[N+]([O-])c1cc(S(=O)(=O)N2CCCC2)ccc1NCCc1ccccc1	1	9.7*	0	4	-13	-1
CCOC(=O)C1=C(CSc2nc(-c3ccccc3)ccc2C#N)OC(N)=C(C#N)C1c1ccccc1 (stereo unspecified)	1.1	8.6*	-13	-6	-8	1
O=C(Cc1c(Cl)cccc1Cl)OCC(=O)N1CCN(C(=O)c2ccco2)CC1	1	0	-1	·	·	-6
CCCN(CCC)S(=O)(=O)c1ccc(NS(=O)(=O)c2ccc(F)cc2)cc1	1.1	6	-6	9	-18	-11
O=C(COC(=O)CNC(=O)c1ccc(Cl)cc1)Nc1ccc(Cl)cc1C(F)(F)F	1	5	-4	-5	-8	-19
O=C(O)CSc1nnc(-c2ccncc2)n1C1CCCCC1	1	2	-4	0	-33	-12
Cc1nn2c(-c3ccco3)nnc2c2ccccc12	1	3	-3	-12	88*	-11
O=C(O)CCCC(=O)Nc1cccc(C(=O)Nc2ccccc2C(=O)O)c1	1	0	-1	·	·	-1
SMILES	TNAP act hi DEA	RAM network inh	TNAP inh hiacc	Yeast life ext	Yeast growth inh	TNAP inh noacc
N#CCC(=O)N/N=C/c1ccc(Sc2nc3ccccc3s2)o1	1	0	-2	-18	-41	-12
Cc1c(C=O)c2ccccn2c1C(=O)c1cccs1	1	1	2	·	·	-4
CCOc1ccc(N(CC(=O)Nc2cccc(N(C)S(C)(=O)=O)c2)S(=O)(=O)c2ccccc2)cc1	1	9.6*	-4	-5	-38	-24
CCOC(=O)C1(Cc2ccccc2C(F)(F)F)CCN(C2CCN(C(C)=O)CC2)CC1	1.1	1	-9	·	·	-11
CCCCOC(=O)CSc1nc2c(c(=O)[nH]c(=O)n2C)n1C/C=C(\C)Cl	1.1	4	-6	87*	-13	5
O=C(COC(=O)/C=C/c1ccc(Cl)cc1)Nc1ccccc1-c1ccccc1	1	8.7*	-2	9	-44	-16
CCCCn1c(-c2nonc2N)nc2ccccc21	1.1	·	-7	-7	7	-4
CCC(C)NCCOCCOc1ccc(Cl)cc1Br (stereo unspecified)	1	1	-4	·	·	-5
O=C1C(=O)N(CCN2CCOCC2)C(c2ccccn2)/C1=C(/O)c1ccccc1 (stereo unspecified)	1	1	0	26*	-25	-4
CC1=Nn2c(nnc2-c2cc(-c3ccccc3)n[nH]2)SC1	1	1	-1	13	-22	51*
COc1ccccc1OCC(=O)N(Cc1nc(-c2ccc(Cl)cc2)no1)C(C)C	1.1	2	-8	-8	-18	-13
COC(=O)[C@H](Cc1ccccc1)NC(=O)O[C@@H]1C(=O)c2cc(OC)ccc2O[C@H]1c1ccc(OC)c(Br)c1	1	11*	0	5	-41	-4
O=C(Nc1nnc(-c2ccccc2Cl)o1)c1cccnc1	1	0	-2	34*	-19	-9
COc1ccc(C(=O)NC(C(=O)NCCc2ccc3c(c2)OCCO3)C(C)C)cc1 (stereo unspecified)	1	7	0	·	·	-8
C/C(O)=c1/ccc2cccc3nc(C)nc1c23	1	1	1	-30	69*	-4
CCC1(C)Cc2c(sc3nc(NN)n(C)c(=O)c23)CO1 (stereo unspecified)	1.1	2	-8	-14	-31	13
Cc1ccc(C(C(=O)NC2CCCCC2)N(CC2CCCO2)C(=O)CNC(=O)c2cccs2)cc1 (stereo unspecified)	1	8.9*	-5	-15	-20	-1
COc1ccccc1NC(=O)C(=O)NCc1ccccc1Cl	1	8.7*	3	1	0	-2
CCOC(=O)c1c(C)n2c3c(cc(C)cc13)CCC2	1	3	-4	·	·	-13
O=C(Nc1cnc2ccccc2c1)c1cccnc1	1.1	0	-5	-7	-35	-18

Screening data (PubChem)
